From ChEMBL document CHEMBL1144844, “Synthesis and characterization of 5,6,7,8-tetrahydroquinoline C5a receptor antagonists” (Bioorg Med Chem Lett, 2008)
Values belong to the compound of their own block, whether it stands above or below them.

Legend:
[1] = target: T1, C5a anaphylatoxin chemotactic receptor 1 (Homo sapiens, UniProt P21730); assay: Antagonist activity at human C5a receptor in U937 cells assessed as inhibition of anaphylatoxin-induced intracellular calcium mobilization; assay type: functional, cell-based, U-937
T1 sequence (P21730 whole entry): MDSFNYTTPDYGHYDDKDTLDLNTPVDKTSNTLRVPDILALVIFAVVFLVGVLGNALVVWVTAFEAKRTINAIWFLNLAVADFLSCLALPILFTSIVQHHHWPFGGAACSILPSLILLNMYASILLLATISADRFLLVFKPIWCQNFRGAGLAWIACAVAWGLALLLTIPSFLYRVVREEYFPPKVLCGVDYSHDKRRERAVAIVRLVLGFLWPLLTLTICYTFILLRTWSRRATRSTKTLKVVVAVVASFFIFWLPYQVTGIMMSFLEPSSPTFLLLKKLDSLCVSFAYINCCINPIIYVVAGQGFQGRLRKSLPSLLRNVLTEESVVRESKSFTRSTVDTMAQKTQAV

[2] = target: T1, C5a anaphylatoxin chemotactic receptor 1; assay: Displacement of [125I]C5a from human C5a receptor in U937 cells; assay type: cell-based, U-937
[3] = Metabolic stability in human liver microsomes; assay type: ADME, Microsome
[4] = Oral bioavailability in rat at 10 mg/kg; assay type: ADME, organism-based; details: in vivo
Summary of the method: (§1)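 Rat pharmacokinetics with single doses: oral at 10 mg/kg and intravenous at 2 mg/kg, n = 4. Cmax and half-life were taken from the oral arm, and bioavailability from comparison of the oral and intravenous exposures.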

[5] = Clearance in rat at 2 mg/kg, iv; details: in vivo
[6] = Metabolic stability in human liver microsomes after 10 mins; assay type: ADME, Microsome; details: read-out: Stability
[7] = Cmax in rat at 10 mg/kg, po; assay type: ADME, organism-based; design: dose 10 mg/kg, route oral; details: in vivo; summary of the method: as §1
[8] = Half life in rat at 10 mg/kg, po; assay type: ADME, organism-based; design: dose 10 mg/kg, route oral; details: in vivo; summary of the method: as §1

SMILES: CCc1cccc(CC)c1-c1cc(OC)c2c(n1)CCCC2N(C)c1c(C)ccc2ccccc12 (stereo unspecified)
IC50 [1]: 1500 nM

SMILES: CCN(c1cccc2ccccc12)C1CCCc2nc(-c3cccnc3)cc(OC)c21 (stereo unspecified)
IC50 [1]: > 10000 nM

SMILES: CCc1cccc(CC)c1-c1cc(OC)c2c(n1)CCCC2N1CCc2cccc(C(F)(F)F)c2C1 (stereo unspecified)
IC50 [1]: 270 nM

SMILES: CCc1cccc(CC)c1-c1cc(OC)c2c(n1)CCCC2N(CCO)c1cccc2ccccc12 (stereo unspecified)
IC50 [1]: 190 nM | Ki [2]: 180 nM

SMILES: CCNC1CCCc2nc(-c3c(CC)cccc3CC)cc(OC)c21 (stereo unspecified)
IC50 [1]: > 10000 nM

SMILES: CCc1cccc(CC)c1-c1cc(OC)c2c(n1)CCCC2Nc1cccc2ccccc12 (stereo unspecified)
IC50 [1]: > 10000 nM

SMILES: CCN(c1cccc2ccccc12)C1CCCc2nc(-c3ccccc3)cc(OC)c21 (stereo unspecified)
IC50 [1]: > 10000 nM

SMILES: CCc1cccc(CC)c1-c1cc(Cl)c2c(n1)CCCC2N(CC)c1cccc2ccccc12 (stereo unspecified)
IC50 [1]: 2000 nM

SMILES: CCc1cccc(CC)c1-c1cc(OC)c2c(n1)CCCC2N1CCc2ccccc2C1 (stereo unspecified)
IC50 [1]: 1100 nM

SMILES: CCN(c1cccc2ccccc12)C1CCCc2nc(-c3ccccc3-c3ccccc3)cc(OC)c21 (stereo unspecified)
IC50 [1]: > 10000 nM

SMILES: CCc1cccc(CC)c1-c1cc(OC)c2c(n1)CCCC2N(C)c1cccc2ccccc12 (stereo unspecified)
IC50 [1]: 170 nM

SMILES: CCN(c1cccc2ccccc12)C1CCCc2nc(Cl)cc(OC)c21 (stereo unspecified)
IC50 [1]: > 10000 nM

SMILES: CCc1cccc(CC)c1-c1cc(OC)c2c(n1)CCCC2N1CCc2ccc(C(F)(F)F)cc2C1 (stereo unspecified)
IC50 [1]: > 10000 nM

SMILES: CCc1cccc(CC)c1-c1cc(OC)c2c(n1)CCCC2N[C@@H]1CCCc2ccccc21 (stereo in doubt; 40)
IC50 [1]: 1900 nM

SMILES: CCN(c1cccc2ccccc12)C1CCCc2nc(-c3c(C)cccc3C)cc(OC)c21 (stereo unspecified)
IC50 [1]: 130 nM

SMILES: CCN(c1cccc2ccccc12)C1CCCc2nc(-c3ccc4c(c3)OCO4)cc(OC)c21 (stereo unspecified)
IC50 [1]: > 10000 nM

SMILES: CCc1ccccc1-c1cc(OC)c2c(n1)CCCC2N(CC)c1cccc2ccccc12 (stereo unspecified)
IC50 [1]: 650 nM

SMILES: CCc1cccc(CC)c1-c1ccc2c(n1)CCCC2N(CC)c1cccc2ccccc12 (stereo unspecified)
IC50 [1]: > 10000 nM

SMILES: CCc1cccc(CC)c1-c1cc(OC)c2c(n1)CCCC2N1CCc2ccc(OC)cc2C1 (stereo unspecified)
IC50 [1]: > 10000 nM

SMILES: CCc1cccc(CC)c1-c1cc(OC)c2c(n1)CCCC2N(C)c1cccc2c(OC)cccc12 (stereo unspecified)
IC50 [1]: > 10000 nM

SMILES: CCN(c1cccc2ccccc12)C1CCCc2nc(-c3ccccc3C(C)C)cc(OC)c21 (stereo unspecified)
IC50 [1]: 1700 nM

SMILES: CCN(c1cccc2ccccc12)C1CCCc2nc(-c3c(OC)cccc3OC)cc(OC)c21 (stereo unspecified)
IC50 [1]: 1800 nM | Ki [2]: 1200 nM

SMILES: CCc1cccc(CC)c1-c1cc(OC)c2c(n1)CCCC2N(CC)c1cccc2c1CCCC2 (stereo unspecified)
IC50 [1]: 220 nM

SMILES: CCc1cccc(CC)c1-c1cc(OC)c2c(n1)CCCC2N1CCc2c(cccc2C(F)(F)F)C1 (stereo unspecified)
IC50 [1]: > 10000 nM

half-life [3]: 0.9 h | bioavailability [4]: 59% | clearance [5]: 31 mL/min/kg | remaining at 10 min [6]: 88% | Cmax [7]: 1300 nM | half-life [8]: 1.8 h
SMILES: CCc1cccc(CC)c1-c1cc(OC)c2c(n1)CCCC2N(CC)c1cccc2ccccc12 (stereo in doubt; 27)

SMILES: CCc1cccc(CC)c1-c1cc(OC)c2c(n1)CCCC2N(C)c1ccc2ccccc2c1 (stereo unspecified)
IC50 [1]: > 10000 nM

SMILES: CCc1cccc(CC)c1-c1cc(CC)c2c(n1)CCCC2N(C)Cc1cccc2ccccc12 (stereo unspecified)
IC50 [1]: > 10000 nM

SMILES: CCN(c1cccc2ccccc12)C1CCCc2nc(-c3ccsc3)cc(OC)c21 (stereo unspecified)
IC50 [1]: > 10000 nM

SMILES: CCc1cccc(CC)c1-c1cc(OC)c2c(n1)CCCC2N[C@H]1CCCc2ccccc21 (stereo in doubt; 38)
IC50 [1]: 820 nM

SMILES: CCc1cccc(CC)c1-c1cc(OC)c2c(n1)CCCC2N(C)c1cccc2cc(OC)ccc12 (stereo unspecified)
IC50 [1]: 180 nM

SMILES: CCc1cccc(CC)c1-c1cc(CC)c2c(n1)CCCC2N(CC)Cc1ccccc1 (stereo unspecified)
IC50 [1]: > 10000 nM

SMILES: CCc1cccc(CC)c1-c1cc(OC)c2c(n1)CCCC2N[C@@H]1CCCc2ccccc21 (stereo in doubt; 41)
IC50 [1]: 8100 nM

SMILES: CCc1cccc(CC)c1-c1cc(OC)c2c(n1)CCCC2N1CCc2cc(OC)c(OC)cc2C1 (stereo unspecified)
IC50 [1]: > 10000 nM

SMILES: CCc1cccc(CC)c1-c1cc(OC)c2c(n1)CCCC2N[C@H]1CCCc2ccccc21 (stereo in doubt; 39)
IC50 [1]: 5500 nM
